Compound activity from PubChem BioAssay.
ABCB1 inh = inhibitors of human ABCB1 transporter, ABCG2 counter-screen | P08183 | CCRF-Adr cells, JC-1 efflux, flow cytometry | inhibition, % at 6.6 µM | 190,000 tested, 0.067% active; in the data active = inhibition above about 40%;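 also: higher value means more JC-1 retained so stronger ABCB1 efflux block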
Avidin fluor = avidin bead compound fluorescence profile. Avidin beads, compound fluorescence 488/530 nm, flow cytometry; active compounds read high. fluorescence (KMESF) at 10 µM. 220,000 tested, 0.38% active; in the data active = fluorescence above about 47
PKD1 inh = blocks activity of human protein kinase D1 | inhibition, % (concentration not given with the values) | AID 797 | PKD1 kinase fluorescence polarization assay | 200,000 tested, 0.056% active
L major viab = reduces viability of Leishmania major promastigotes | resazurin fluorescence viability | inhibition, % at 10 µM | 200,000 tested, 9% active;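 also: promastigotes grown with compound for 44 hours at 28 °C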
GSH fluor = GSH bead compound fluorescence profile | fluorescence (KMESF) at 10 µM | 190,000 tested, 0.25% active | AID 1776 | GSH beads flow cytometry, compound fluorescence 488/530 nm; active compounds read high; in the data active = fluorescence above about 89;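 also: glutathione beads carrying GST-tagged Bcl family fusion proteins plus one bare bead set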
ABCG2 block = blocks JC-1 efflux by human ABCG2 transporter | IgMXP3 cells, flow cytometry | 190,000 tested, 0.1% active | Q9UNQ0 | AID 1325 | inhibition, % at 6.6 µM;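 active = inhibition above 80%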
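Assay system – ABCG2 IgMXP3 and barcoded ABCB1 CCRF-Adr cell mix · Input – 3 million cells/mL in well · Reagent – JC-1 fluorescent substrate · Compound – single test compound dose, 6.6 µM final · Timing – 10 min exposure at 25 °C with rotation, no wash · Detection – flow cytometry of retained JC-1 fluorescence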
Of the large screens only hits and unclear results are named; the others gave an inactive call. Shown is part of a subset that was picked to be rich in hits. Rule as the data show it, unless noted: active = inhibition above about 50%; inactive = the rest.

O=C(CN1C(=O)NC2(CCCCCCC2)C1=O)N1CCc2ccccc2C1	L major viab 67.5
CC1=CSC2=NC(=O)/C(=C\c3cccn3-c3ccc([N+](=O)[O-])cc3)C(=N)N12	L major viab 60
O=[N+]([O-])c1nn(-c2ccc3c(c2)OCCO3)n(O)c1=NC1CCCC1	none
Cc1onc(-c2c(Cl)cccc2Cl)c1C(=O)N1CCN(c2ncccn2)CC1	none
COc1cccc(NC(=S)Nc2cccnc2)c1	L major viab 50.6
COc1ccc(NC(=O)C2CCCN(C)C2)cc1OCC(C)C (stereo not given)	none
COc1ccccc1N1CCN(CC(=O)Nc2c(C)n(C)n(-c3ccccc3)c2=O)CC1	none
O=C(Nc1ccccc1)OC1CCCCc2cccnc21 (stereo not given)	none (no result: ABCB1 inh, PKD1 inh, L major viab, GSH fluor, ABCG2 block)
COCCOC(=O)C1=C(C)N(c2ccccc2)C(=S)NC1c1ccccc1C(F)(F)F (stereo not given)	none
CN(C)S(=O)(=O)c1ccc(-c2csc(N/N=C/c3ccc(O)cc3)n2)cc1	none (no result: ABCB1 inh, PKD1 inh, L major viab, GSH fluor, ABCG2 block)
COc1ccc(OCCn2cc(/C=C(\C#N)C(=O)NCc3ccco3)c3ccccc32)cc1	none
O=C(Nc1ccc(F)cc1)OCCOc1ccc(Br)cc1	none (no result: ABCB1 inh, PKD1 inh, L major viab, GSH fluor, ABCG2 block)
Clc1ccc(OCCCN2CCCCC2)c(Br)c1	L major viab 99
Cc1cc(C)cc(SCc2noc(C(=O)NCc3ccccc3)c2C(=O)NCc2ccccc2)c1	none (no result: ABCB1 inh, PKD1 inh, L major viab, GSH fluor, ABCG2 block)
C(=N\Nc1nc2ccccc2[nH]1)/c1ccc2c(c1)OCO2	L major viab 96.3
Cc1ccccc1Nc1c(-c2ccncc2)nc2ccc(Br)cn12	L major viab 95.9
CCOC(=O)c1cnc2c(N=Nc3ccccc3)c(N)nn2c1N	L major viab 68
NS(=O)(=O)c1cccc(NC(=O)COC(=O)C2(c3cccc(F)c3)CCCC2)c1	none
Cc1ccc(C(c2nnnn2CC2CCCO2)N2CCN(Cc3ccccc3)CC2)cc1 (stereo not given)	none
O=[N+]([O-])c1ccc(NCCNS(=O)(=O)c2ccccc2)c(C(F)(F)F)c1	L major viab 79
C=CCNC(=O)c1c(N)n(-c2cccc(S(N)(=O)=O)c2)c2nc3ccccc3nc12	L major viab 84.0
CC1(C)NC(=O)N(CCCOc2ccccc2Br)C1=O	none
NNc1nc(Nc2ccccc2)nc(N2CCCCC2)n1	L major viab 100.0
Cc1ccsc1CNC1C2CC3CC(C2)CC1C3 (stereo not given)	none
O=C(NC(=S)N1CCN(Cc2ccc3c(c2)OCO3)CC1)c1ccc(Cl)cc1	none
O=C(N=Nc1c(O)n(Cc2ccccc2)c2ccccc12)c1cc2ccccc2cc1O	none
CCN(CC)CC(O)COCCC12CC3CC(CC(C3)C1)C2 (stereo not given)	L major viab 93
O=C(N/N=C/c1ccc(O)cc1O)c1ccc(CN2C(=O)c3cccc4cccc2c34)cc1	L major viab 100.1
O=C(N/N=C/c1ccc([N+](=O)[O-])o1)c1cc(-c2ccncc2)nc2ccccc12	L major viab 99
CCN(CC(=O)Nc1cccc(OC)c1)c1ncnc2sc(C)c(C)c12	none
c1ccc(COc2ccc(CN3CCN(c4ccccn4)CC3)cc2)cc1	L major viab 95.2
Cc1cc(C)cc(NC(=O)C(NCCN2CCOCC2)c2ccccc2)c1 (stereo not given)	none
COc1ccc(NC(=O)CC2(Cc3ccccc3)CCOC(C)(C)C2)cc1 (stereo not given)	L major viab 55
CCn1cc(C(=O)O)c(=O)c2cc(F)c(N3CCN(S(=O)(=O)c4ccc(NC(=O)OC)cc4)CC3)cc21	none
COc1cccc(N2CCN(c3ncnc4c3[nH]c3ccccc34)CC2C)c1 (stereo not given)	L major viab 90
Cc1ccc2nc(/C(C#N)=C/c3cn[nH]c3-c3ccc(F)cc3)[nH]c2c1	none
CCc1cccc(CC)c1-n1c(SCC(=O)N2CCc3ccccc3C2)nnc1-c1cccnc1	L major viab 98.8
N#C/C(=C\c1ccc(N2CCCCC2)o1)C(=O)Nc1cccc(Br)c1	ABCB1 inh 60, Avidin fluor 60, ABCG2 block 122
